Measured values as given in ChEMBL document CHEMBL1138351, “Small, potent, and selective diaryl phosphonate inhibitors for urokinase-type plasminogen activator with in vivo antimetastatic properties” (J Med Chem, 2007).

Experiments:
[1] = Stability in human plasma after 3 hrs; format: ADME, cell-free; conditions: read-out: Stability
Procedure, shortened: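 Compound was added from 10 mM DMSO stock to human plasma at 200 µM final and shaken at 37 °C for up to 24 h. Aliquots were quenched in methanol and centrifuged. The supernatant was diluted with internal standard and analysed by LC/MS/MS in triplicate. Result is given as % parent compound remaining.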

[2] = target: Urokinase-type plasminogen activator (Rattus norvegicus, UniProt P29598); test: Inhibition of rat uPA
[3] = target: Urokinase-type plasminogen activator (Mus musculus, UniProt P06869); test: Inhibition of mouse uPA
Plasminogen [4] = target: Plasminogen (Rattus norvegicus, UniProt Q01177); test: Inhibition of rat plasmin
Prothrombin = Prothrombin (Rattus norvegicus, UniProt P18292); test: Inhibition of rat thrombin
[5] = target: Tissue-type plasminogen activator (Homo sapiens, UniProt P00750); test: Inhibition of human recombinant tPA
Plasminogen [6] = target: Plasminogen (Homo sapiens, UniProt P00747); test: Inhibition of human plasmin
Procedure, shortened: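 Plasmin from human plasma at about 5 mU was preincubated with inhibitor (0–250 µM final) for 15 min at 37 °C. Substrate was S-2366 at 580 µM in Tris pH 7.4. Initial rate was read at 405 nm, in duplicate. IC50 came from a four-parameter logistic fit.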

Coagulation factor X = Coagulation factor X (Homo sapiens, UniProt P00742); test: Inhibition of factor 10a
Procedure, shortened: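 Human factor Xa (FX activated with Russell's viper venom) at about 5 mU was preincubated with inhibitor (0–250 µM final) for 15 min at 37 °C. […] IC50 came from a four-parameter logistic fit.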

[7] = Distribution coefficient, log D in octanol and phosphate buffer saline at pH 7.4; format: physicochemical; conditions: octanol/phosphate buffered saline
Procedure, shortened: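 A 10 mM DMSO stock was added to a 1:1 octanol/PBS pH 7.4 mixture. Measured in duplicate.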

[8] = Chemical stability assessed as half life of hydrolysis at pH 4; format: physicochemical; conditions: buffer
[9] = Chemical stability assessed as half life of hydrolysis at pH 7.4; format: physicochemical; conditions: buffer
[10] = Chemical stability assessed as half life of hydrolysis at pH 8.8; format: physicochemical; conditions: buffer
[11] = Antitumor activity aganist Brown Norwegian rat bearing BN472 tumor assessed as reduction of tumor size at 0.1 mg/kg, ip administered once daily after 4 days of tumor transplantation for 17 to 18 days relative to control; format: functional; parameters: scale not given: the % may be the effect or the level left; conditions: route intraperitoneal
Procedure, shortened: (§1)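 Rats bearing orthotopic BN472 breast tumours (grown three days) were dosed i.p. daily from day 4 for 17–18 days at 0.1 or 1 mg/kg. Vehicle-only i.p. controls were included. Tumour size and tumour weight were measured at the end of the treatment period and compared with controls.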

[12] = Antitumor activity against Brown Norwegian rat bearing BN472 tumor assessed as reduction of tumor size at 1 mg/kg, ip administered once daily after 4 days of tumor transplantation for 17 to 18 days relative to control; format: functional; parameters: scale not given: the % may be the effect or the level left; conditions: route intraperitoneal; procedure, shortened: as §1
[13] = Antitumor activity aganist Brown Norwegian rat bearing BN472 tumor assessed as reduction of tumor weight at 0.1 mg/kg, ip administered once daily after 4 days of tumor transplantation for 17 to 18 days relative to control; format: functional; parameters: scale not given: the % may be the effect or the level left; conditions: route intraperitoneal; procedure, shortened: as §1
[14] = Antimetastatic activity against Brown Norwegian rat bearing BN472 tumor assessed as decrease in number of lung foci at 0.1 mg/kg, ip administered once daily after 4 days of tumor transplantation for 17 to 18 days relative to control; format: functional; parameters: scale not given: the % may be the effect or the level left; conditions: route intraperitoneal
Procedure, shortened: (§2)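 BN472 breast tumours implanted orthotopically in rats and left to grow three days. From day 4, compounds were given i.p. daily for 17–18 days at 0.1 or 1 mg/kg. Controls received vehicle i.p. only. Lung foci were counted and axillary lymph nodes weighed at the end of treatment. Groups were compared with control at an unadjusted significance level of P 0.05.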

[15] = Antimetastatic activity against Brown Norwegian rat bearing BN472 tumor assessed as decrease in number of lung foci at 1 mg/kg, ip administered once daily after 4 days of tumor transplantation for 17 to 18 days relative to control; format: functional; parameters: scale not given: the % may be the effect or the level left; conditions: route intraperitoneal; procedure, shortened: as §2
[16] = Antimetastatic activity against Brown Norwegian rat bearing BN472 tumor assessed as reduction of axillary lymph node weight at 0.1 mg/kg, ip administered once daily after 4 days of tumor transplantation for 17 to 18 days relative to control; format: functional; parameters: scale not given: the % may be the effect or the level left; conditions: route intraperitoneal; procedure, shortened: as §2
[17] = Antimetastatic activity against Brown Norwegian rat bearing BN472 tumor assessed as reduction of interpectoral lymph node weight at 1 mg/kg, ip administered once daily after 4 days of tumor transplantation for 17 to 18 days relative to control; format: functional; parameters: scale not given: the % may be the effect or the level left; conditions: route intraperitoneal
Rattus norvegicus [18] = test: Toxicity in Brown Norwegian rat bearing BN472 tumor assessed as effect on body weight at 0.1 mg/kg, ip administered once daily after 4 days of tumor transplantation for 17 to 18 days relative to control; format: organism-based; parameters: dose 0.1 mg/kg, route intraperitoneal; conditions: in vivo
Procedure, shortened: (§3)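 Orthotopic BN472 breast tumour model in rats. Daily i.p. dosing at 0.1 or 1 mg/kg started on day 4 and ran 17–18 days, with vehicle-only i.p. controls. Side effects were assessed from body weight and the weights of several organs, compared with controls.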

Rattus norvegicus [19] = test: Toxicity in Brown Norwegian rat bearing BN472 tumor assessed as effect on body weight at 1 mg/kg, ip administered once daily after 4 days of tumor transplantation for 17 to 18 days relative to control; format: organism-based; parameters: dose 1 mg/kg, route intraperitoneal; conditions: in vivo; procedure, shortened: as §3
Rattus norvegicus [20] = test: Toxicity in Brown Norwegian rat bearing BN472 tumor assessed as increase in lung weight at 0.1 mg/kg, ip administered once daily after 4 days of tumor transplantation for 17 to 18 days relative to control; format: organism-based; parameters: dose 0.1 mg/kg, route intraperitoneal; conditions: in vivo; procedure, shortened: as §3
Rattus norvegicus [21] = test: Toxicity in Brown Norwegian rat bearing BN472 tumor assessed as increase in uterus weight at 0.1 mg/kg, ip administered once daily after 4 days of tumor transplantation for 17 to 18 days relative to control; format: organism-based; parameters: dose 0.1 mg/kg, route intraperitoneal; conditions: in vivo; procedure, shortened: as §3
Rattus norvegicus [22] = test: Toxicity in Brown Norwegian rat bearing BN472 tumor assessed as increase in uterus weight at 1 mg/kg, ip administered once daily after 4 days of tumor transplantation for 17 to 18 days relative to control; format: organism-based; parameters: dose 1 mg/kg, route intraperitoneal; conditions: in vivo; procedure, shortened: as §3
Rattus norvegicus [23] = test: Toxicity in Brown Norwegian rat bearing BN472 tumor assessed as decrease in spleen weight at 1 mg/kg, ip administered once daily after 4 days of tumor transplantation for 17 to 18 days relative to control; format: organism-based; parameters: dose 1 mg/kg, route intraperitoneal; scale not given: the % may be the effect or the level left; conditions: in vivo; procedure, shortened: as §3
Rattus norvegicus [24] = test: Toxicity in Brown Norwegian rat bearing BN472 tumor assessed as increase in spleen weight at 0.1 mg/kg, ip administered once daily after 4 days of tumor transplantation for 17 to 18 days relative to control; format: organism-based; parameters: dose 0.1 mg/kg, route intraperitoneal; conditions: in vivo; procedure, shortened: as §3
Rattus norvegicus [25] = test: Toxicity in Brown Norwegian rat bearing BN472 tumor assessed as decrease in liver weight at 1 mg/kg, ip administered once daily after 4 days of tumor transplantation for 17 to 18 days relative to control; format: organism-based; parameters: dose 1 mg/kg, route intraperitoneal; scale not given: the % may be the effect or the level left; conditions: in vivo; procedure, shortened: as §3
Rattus norvegicus [26] = test: Toxicity in Brown Norwegian rat bearing BN472 tumor assessed as increase in kidney weight at 0.1 mg/kg, ip administered once daily after 4 days of tumor transplantation for 17 to 18 days relative to control; format: organism-based; parameters: dose 0.1 mg/kg, route intraperitoneal; conditions: in vivo; procedure, shortened: as §3
Rattus norvegicus [27] = test: (§4) Toxicity in Brown Norwegian rat bearing BN472 tumor assessed as decrease in adrenal weight at 0.1 mg/kg, ip administered once daily after 4 days of tumor transplantation for 17 to 18 days relative to control; format: organism-based; parameters: dose 0.1 mg/kg, route intraperitoneal; scale not given: the % may be the effect or the level left; conditions: in vivo; procedure, shortened: as §3
Rattus norvegicus [28] = test: as §4; format: organism-based; parameters: dose 0.1 mg/kg, route intraperitoneal; scale not given: the % may be the effect or the level left; conditions: in vivo; procedure, shortened: as §3; remark: listed apart in the source
[29] = target: Urokinase-type plasminogen activator (Homo sapiens, UniProt P00749)

Chain of Plasminogen (Homo sapiens, UniProt P00747) (P00747 97-580 limits assumed): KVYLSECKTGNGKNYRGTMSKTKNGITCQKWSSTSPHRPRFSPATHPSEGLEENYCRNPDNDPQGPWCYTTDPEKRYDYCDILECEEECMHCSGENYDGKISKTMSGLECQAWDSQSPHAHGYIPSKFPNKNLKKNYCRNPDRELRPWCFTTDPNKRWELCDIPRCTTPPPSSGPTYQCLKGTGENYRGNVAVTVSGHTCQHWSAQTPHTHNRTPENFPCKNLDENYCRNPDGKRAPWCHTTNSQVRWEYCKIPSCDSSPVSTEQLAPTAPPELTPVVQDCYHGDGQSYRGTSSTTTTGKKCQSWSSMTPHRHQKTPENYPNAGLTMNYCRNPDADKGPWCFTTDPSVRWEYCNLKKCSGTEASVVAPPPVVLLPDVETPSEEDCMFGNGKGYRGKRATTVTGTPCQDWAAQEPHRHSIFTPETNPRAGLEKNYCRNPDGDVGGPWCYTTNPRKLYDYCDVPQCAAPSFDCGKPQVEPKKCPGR
Chain of Plasminogen (Homo sapiens, UniProt P00747) (P00747 581-810 limits assumed): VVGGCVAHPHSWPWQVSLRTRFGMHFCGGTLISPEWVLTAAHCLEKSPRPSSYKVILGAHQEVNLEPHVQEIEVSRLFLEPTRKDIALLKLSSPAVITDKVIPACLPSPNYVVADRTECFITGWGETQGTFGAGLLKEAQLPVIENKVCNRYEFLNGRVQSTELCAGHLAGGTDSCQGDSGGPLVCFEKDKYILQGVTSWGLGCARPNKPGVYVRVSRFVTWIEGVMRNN
Chain of Coagulation factor X (P00742 41-179 limits assumed): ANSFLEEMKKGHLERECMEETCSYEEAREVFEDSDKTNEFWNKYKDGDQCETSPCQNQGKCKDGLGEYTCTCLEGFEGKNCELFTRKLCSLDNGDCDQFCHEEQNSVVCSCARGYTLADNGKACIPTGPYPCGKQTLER
Chain of Coagulation factor X (P00742 235-488 limits assumed): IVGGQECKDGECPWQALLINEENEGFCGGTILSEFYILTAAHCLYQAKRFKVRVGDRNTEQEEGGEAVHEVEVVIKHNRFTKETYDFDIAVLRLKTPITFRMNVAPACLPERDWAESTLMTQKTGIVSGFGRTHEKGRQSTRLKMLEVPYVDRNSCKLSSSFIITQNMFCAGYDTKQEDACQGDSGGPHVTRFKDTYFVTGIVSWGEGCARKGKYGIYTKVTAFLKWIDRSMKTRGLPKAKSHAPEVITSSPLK
Chain of Tissue-type plasminogen activator (P00750 whole entry): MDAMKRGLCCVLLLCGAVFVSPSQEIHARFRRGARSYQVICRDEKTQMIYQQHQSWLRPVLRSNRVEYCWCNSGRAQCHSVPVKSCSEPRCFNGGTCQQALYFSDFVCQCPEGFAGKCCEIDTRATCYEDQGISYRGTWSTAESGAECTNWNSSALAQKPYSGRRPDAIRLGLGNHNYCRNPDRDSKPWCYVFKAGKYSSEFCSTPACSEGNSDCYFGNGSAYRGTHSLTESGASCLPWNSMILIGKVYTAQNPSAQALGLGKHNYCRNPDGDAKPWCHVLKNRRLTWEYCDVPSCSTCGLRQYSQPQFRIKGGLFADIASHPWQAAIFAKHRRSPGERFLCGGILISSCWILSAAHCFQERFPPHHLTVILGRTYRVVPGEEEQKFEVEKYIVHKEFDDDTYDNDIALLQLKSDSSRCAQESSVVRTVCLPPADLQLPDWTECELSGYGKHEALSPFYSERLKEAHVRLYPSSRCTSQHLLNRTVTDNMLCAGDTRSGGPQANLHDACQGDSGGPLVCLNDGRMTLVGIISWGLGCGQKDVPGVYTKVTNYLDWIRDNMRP
Chain of Urokinase-type plasminogen activator (Rattus norvegicus, UniProt P29598) (P29598 20-177 limits assumed): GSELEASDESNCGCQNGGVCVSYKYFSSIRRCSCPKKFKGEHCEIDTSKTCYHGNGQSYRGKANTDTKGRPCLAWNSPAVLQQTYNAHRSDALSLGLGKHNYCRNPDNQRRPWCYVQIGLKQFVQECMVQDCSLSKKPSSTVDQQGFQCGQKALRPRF
Chain of Urokinase-type plasminogen activator (Rattus norvegicus, UniProt P29598) (P29598 179-432 limits assumed): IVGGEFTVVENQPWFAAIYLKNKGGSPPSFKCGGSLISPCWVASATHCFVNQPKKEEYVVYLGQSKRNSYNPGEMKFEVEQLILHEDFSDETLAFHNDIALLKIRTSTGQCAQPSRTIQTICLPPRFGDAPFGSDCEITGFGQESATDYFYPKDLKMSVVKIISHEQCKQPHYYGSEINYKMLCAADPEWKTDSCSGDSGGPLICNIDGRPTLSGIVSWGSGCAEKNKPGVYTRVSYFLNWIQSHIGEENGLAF
Chain of Urokinase-type plasminogen activator (Mus musculus, UniProt P06869) (P06869 21-178 limits assumed): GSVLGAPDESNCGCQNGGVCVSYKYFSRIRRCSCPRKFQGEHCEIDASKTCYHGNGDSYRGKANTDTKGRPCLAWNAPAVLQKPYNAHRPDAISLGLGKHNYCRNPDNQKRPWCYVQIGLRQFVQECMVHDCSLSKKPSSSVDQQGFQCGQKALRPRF
Chain of Urokinase-type plasminogen activator (Mus musculus, UniProt P06869) (P06869 180-433 limits assumed): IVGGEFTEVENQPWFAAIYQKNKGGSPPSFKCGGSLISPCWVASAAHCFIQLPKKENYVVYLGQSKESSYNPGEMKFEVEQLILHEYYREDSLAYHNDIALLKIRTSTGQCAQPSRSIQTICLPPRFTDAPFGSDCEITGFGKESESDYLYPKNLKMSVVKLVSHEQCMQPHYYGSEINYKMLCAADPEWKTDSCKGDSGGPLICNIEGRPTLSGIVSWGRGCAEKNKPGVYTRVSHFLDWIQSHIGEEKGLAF
Chain of Plasminogen (Rattus norvegicus, UniProt Q01177) (Q01177 97-581 limits assumed): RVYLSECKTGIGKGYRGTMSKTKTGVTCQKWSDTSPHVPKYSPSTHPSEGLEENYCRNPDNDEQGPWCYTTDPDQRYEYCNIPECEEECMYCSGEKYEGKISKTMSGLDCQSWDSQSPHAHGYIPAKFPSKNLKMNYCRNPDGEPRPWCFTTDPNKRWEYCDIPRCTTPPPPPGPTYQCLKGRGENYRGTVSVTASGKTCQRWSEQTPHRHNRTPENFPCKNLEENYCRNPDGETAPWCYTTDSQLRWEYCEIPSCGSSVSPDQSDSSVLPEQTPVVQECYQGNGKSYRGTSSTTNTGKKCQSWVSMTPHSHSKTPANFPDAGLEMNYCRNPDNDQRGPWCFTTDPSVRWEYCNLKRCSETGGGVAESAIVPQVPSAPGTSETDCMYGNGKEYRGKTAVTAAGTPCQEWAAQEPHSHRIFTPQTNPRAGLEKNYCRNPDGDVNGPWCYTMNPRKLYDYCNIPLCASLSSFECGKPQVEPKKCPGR
Chain of Plasminogen (Rattus norvegicus, UniProt Q01177) (Q01177 582-812 limits assumed): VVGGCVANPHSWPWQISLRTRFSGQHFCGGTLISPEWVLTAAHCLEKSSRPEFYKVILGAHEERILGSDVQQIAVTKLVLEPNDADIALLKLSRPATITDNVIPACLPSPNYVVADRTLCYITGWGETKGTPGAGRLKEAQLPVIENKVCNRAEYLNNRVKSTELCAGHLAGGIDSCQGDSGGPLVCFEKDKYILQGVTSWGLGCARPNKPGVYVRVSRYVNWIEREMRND

COC(=O)NC(Cc1ccc(NC(=N)N)cc1)P(=O)(Oc1ccc(NC(C)=O)cc1)Oc1ccc(NC(C)=O)cc1 (stereo unspecified) gave a remaining at 3 h [1] of 81%, an IC50 [2] of 0.0245 µM and an IC50 [3] of 0.008 µM. The IC50 (Plasminogen [4]) was 2.2 µM, the IC50 (Prothrombin) was 45 µM and the IC50 [5] was 6.1 µM. It also gave an IC50 (Plasminogen [6]) of 2.8 µM, an IC50 (Coagulation factor X) of 30 µM and a logD [7] of -0.08. The half-life [8] was greater than 336 h, the half-life [9] was 64 h and the half-life [10] was 3 h. It also gave an Activity [11] of 10%, an Activity [12] of 18% and an Activity [13] of 15%. The Activity [14] was 42%, the Activity [15] was 70% and the Activity [16] was 49%. It also gave an Activity [17] of 6%, an Activity (Rattus norvegicus [18]) of 163.5 g and an Activity (Rattus norvegicus [19]) of 170.5 g. The Activity (Rattus norvegicus [20]) was 18%, the Activity (Rattus norvegicus [21]) was 16% and the Activity (Rattus norvegicus [22]) was 33%. The Activity (Rattus norvegicus [23]) was 10%, the Activity (Rattus norvegicus [24]) was 3% and the Activity (Rattus norvegicus [25]) was 8%. It also gave an Activity (Rattus norvegicus [26]) of 7%, an Activity (Rattus norvegicus [27]) of 2% and an Activity (Rattus norvegicus [28]) of 5%. For the same molecule, the Kapp [29] was 1e+06 M⁻¹ s⁻¹.
